Compound activity as filed in PubChem.
CAL PDZ FP-1 – inhibitors of human CAL PDZ peptide binding; purified CAL PDZ, TMR-peptide fluorescence polarization, 1 h; inhibition, % at 24.9 µM; 300,000 tested, 0.92% active; AID 602252;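 active means mean inhibition of at least 30% with at least half of replicates also reaching 30%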
DYRK1A inh – inhibitors of rat Dyrk1A kinase; AID 504441; 310,000 tested, 0.43% active; ADP-Glo luminescence, NFATc1 peptide; inhibition, % at 12.5 µM; in the data active means inhibition above about 50%
ARNT TACC3 PPI – disrupts binding between human ARNT and TACC3. 390,000 tested, 0.66% active. AID 623870. inhibition, % at 9.99 µM. AlphaScreen His-ARNT PAS-B/GST-TACC3 binding, luminescence; TACC3 fragment carries E629A point mutation. Q9Y6A5;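 active means mean inhibition of replicates at least 50% and at least half of replicates each reaching 50%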
CAL PDZ FP-2 – inhibitors of human CAL PDZ peptide binding; purified CAL PDZ, TMR-peptide fluorescence polarization, 1 h; inhibition, % at 20 µM; AID 504414; 330,000 tested, 0.02% active;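 active means highest replicate inhibition of at least 40%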
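Read-out basis: mP drop reported as inhibition | Assay system: Tagged CAL PDZ protein CerCALP, purified | Benchmarks: Unlabelled peptide for full inhibition, DMSO wells as neutral | Schedule: 1 h incubation at room temperature before polarization reading | Buffer or medium: Sodium phosphate/NaCl buffer pH 7.4 with TCEP, IgG, Thesit | Doses: Single point, 20 µM | Measured by: Fluorescence polarization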
Hits are given with their value. Most compounds without a hit are left out; they make up all but 1.4% or so of the library.

COc1ccc(NC(=O)N(C)C[C@H]2Oc3c(NC(=O)NC(C)C)cccc3C(=O)N([C@@H](C)CO)C[C@@H]2C)cc1 was read as ARNT TACC3 PPI inactive.
Cc1ccc(S(=O)(=O)c2nc(NN(C)C)sc2Cl)cc1 was read as CAL PDZ FP-1 120, DYRK1A inh inactive, ARNT TACC3 PPI inactive and CAL PDZ FP-2 inactive.
`CC(C)n1cnc2c(NCc3ccccc3)cc(N[C@H](C)CO)cc21` gave CAL PDZ FP-1 inactive, DYRK1A inh inactive, ARNT TACC3 PPI 34.5 and CAL PDZ FP-2 inactive.
For NS(=O)(=O)c1ccc(NC(=O)c2cccc(Cl)c2)cc1 the results were CAL PDZ FP-1 39, ARNT TACC3 PPI inactive and CAL PDZ FP-2 inactive.
Screening COc1ccc(NC(=O)COC(=O)Cc2coc3cc(OC)ccc23)c(OC)c1 returned CAL PDZ FP-1 inactive, ARNT TACC3 PPI inactive and CAL PDZ FP-2 inactive.
CCOC(=O)Cc1csc(NC(=O)/C=C/c2ccc(OC)cc2)n1 was read as CAL PDZ FP-1 32, DYRK1A inh inactive, ARNT TACC3 PPI inactive and CAL PDZ FP-2 inactive.
Screening CN(CC(=O)Nc1ccc(Cl)cc1)S(=O)(=O)c1ccc2c(c1)n(C)c(=O)c(=O)n2C returned CAL PDZ FP-1 active, DYRK1A inh inactive, ARNT TACC3 PPI inactive and CAL PDZ FP-2 inactive.
CCOC(=O)C1=NOC(CNC(=O)c2c(-c3ccccc3Cl)noc2C)C1 (configuration not stated) was read as CAL PDZ FP-1 inactive, DYRK1A inh inactive and CAL PDZ FP-2 inactive.
`Cc1noc(C)c1NC(=O)Nc1ccc2c(c1)C(=O)N([C@@H](C)CO)C[C@@H](C)[C@H](CN(C)CC1CCCCC1)OCCCC[C@H](C)O2` gave ARNT TACC3 PPI inactive.
Screening Nc1[nH]nc2nc3ccccc3cc12 returned CAL PDZ FP-1 47, ARNT TACC3 PPI inactive and CAL PDZ FP-2 inactive.
CC(=O)c1sc(NC(=O)c2ccco2)nc1-c1ccccc1 was read as DYRK1A inh inactive, ARNT TACC3 PPI inactive and CAL PDZ FP-2 inactive.
`Cc1ccc(S(=O)(=O)Nc2ccc3c(c2)C(=O)N([C@@H](C)CO)C[C@@H](C)[C@H](CN(C)C(=O)Nc2ccccc2)O3)cc1` gave ARNT TACC3 PPI inactive.
`Cc1ccc2nc(-c3ccc(NC(=S)NCCC(C)C)cc3)sc2c1` gave CAL PDZ FP-1 active, DYRK1A inh inactive, ARNT TACC3 PPI inactive and CAL PDZ FP-2 inactive.
For O=C1NC(=S)NC1=Cc1ccco1 the results were ARNT TACC3 PPI 59.6 and CAL PDZ FP-2 inactive.
O/N=C/c1ccc2cccc(O)c2n1 was read as CAL PDZ FP-1 inactive, DYRK1A inh inactive, ARNT TACC3 PPI 57 and CAL PDZ FP-2 inactive.
Screening CN1C(=O)c2cc(NC(=O)c3ccccc3)ccc2OC[C@H]2O[C@@H](CC(=O)NC3CCCC3)CC[C@H]21 returned ARNT TACC3 PPI inactive.
C[C@@H]1CN([C@@H](C)CO)C(=O)Cc2cc(NC(=O)C3CCCCC3)ccc2O[C@H]1CN(C)S(C)(=O)=O was read as ARNT TACC3 PPI inactive.
Screening CCOC(=O)CSc1nnc(-c2ccoc2C)n1-c1ccc(C)cc1 returned CAL PDZ FP-1 45, DYRK1A inh inactive, ARNT TACC3 PPI inactive and CAL PDZ FP-2 inactive.
COc1cc2c(C(=O)NC3CCCCCC3)cn(C)c(=O)c2cc1OC was read as CAL PDZ FP-1 inactive, DYRK1A inh inactive, ARNT TACC3 PPI inactive and CAL PDZ FP-2 inactive.
CCNC(=O)/C(C#N)=C/c1c(N2CCN(C)CC2)nc2c(C)cccn2c1=O was read as CAL PDZ FP-1 43, DYRK1A inh inactive, ARNT TACC3 PPI inactive and CAL PDZ FP-2 inactive.
For Cc1ccc(S(=O)(=O)Nc2cccc(-n3cnnn3)c2)cc1 the results were CAL PDZ FP-1 53.4, DYRK1A inh inactive, ARNT TACC3 PPI inactive and CAL PDZ FP-2 inactive.
Cc1noc(C)c1NC(=O)Nc1ccc2c(c1)C(=O)N([C@H](C)CO)C[C@H](C)[C@@H](CN(C)Cc1ccccc1)O2 was read as ARNT TACC3 PPI inactive.
For O=C1CN(C(=O)COc2ccc(F)cc2Br)c2ccccc2N1 the results were CAL PDZ FP-1 67, DYRK1A inh inactive, ARNT TACC3 PPI inactive and CAL PDZ FP-2 inactive.
For C[C@@H]1CN([C@H](C)CO)S(=O)(=O)c2ccc(-c3cncnc3)cc2O[C@H]1CN(C)C(=O)C1CCCCC1 the results were ARNT TACC3 PPI inactive.
For Cc1ccc(C)c(S(=O)(=O)Nc2cc(SCC(=O)O)c(O)c3ccccc23)c1 the results were CAL PDZ FP-1 inactive, DYRK1A inh inactive, ARNT TACC3 PPI 54 and CAL PDZ FP-2 45.
CCC(=O)N(C)C[C@@H]1Oc2ncc(C#CC(C)C)cc2C(=O)N([C@H](C)CO)C[C@@H]1C was read as ARNT TACC3 PPI inactive.
`COc1ccccc1S(=O)(=O)N[C@H]1CC[C@H](CC(=O)NCc2cccc(F)c2)O[C@@H]1CO` gave ARNT TACC3 PPI inactive.
Screening C[C@@H]1CN([C@H](C)CO)C(=O)Cc2cc(NC(=O)CCN3CCOCC3)ccc2O[C@@H]1CN(C)Cc1ccc(Cl)c(Cl)c1 returned ARNT TACC3 PPI inactive.
For CCOC(=O)C1=C(C)N=c2s/c(=C\c3cccn3C)c(=O)n2C1c1cccc(OC)c1OC (configuration not stated) the results were CAL PDZ FP-1 inactive, DYRK1A inh inactive, ARNT TACC3 PPI inactive and CAL PDZ FP-2 inactive.
For CCC(=O)Nc1ccc2c(c1)OC[C@H](C)N(C(=O)CN(C)C)C[C@H](C)[C@H](OC)CN(C)C2=O the results were ARNT TACC3 PPI inactive.
O=S(=O)(Nc1cccc(-n2cnnn2)c1)c1ccc(F)cc1 was read as CAL PDZ FP-1 inactive, DYRK1A inh inactive, ARNT TACC3 PPI inactive and CAL PDZ FP-2 inactive.
Screening CC(C)(/C=N/O)/[N+]([O-])=C/c1ccco1 returned CAL PDZ FP-1 inactive, DYRK1A inh inactive, ARNT TACC3 PPI inactive and CAL PDZ FP-2 inactive.
For CC1=NN(c2ccc(C(=O)O)c(N)c2)C(=O)C1 the results were CAL PDZ FP-1 inactive, DYRK1A inh inactive, ARNT TACC3 PPI 46.9 and CAL PDZ FP-2 inactive.
`CC1CCc2cc(F)ccc2N1C(=O)c1cccs1` (configuration not stated) gave CAL PDZ FP-1 32, DYRK1A inh inactive, ARNT TACC3 PPI inactive and CAL PDZ FP-2 inactive.
Screening O=C(N/N=C/c1ccccn1)c1ccncc1 returned ARNT TACC3 PPI 68.6 and CAL PDZ FP-2 inactive.
